According to the RNAGym collection of RNA variant scans (doi:10.1038/nmeth.2970):

B1: NELF-E aptamer (parent)
chain: CCCAACGACUGCCGAGCGAGAUUACGCUUGAGCGCCCCACUGAGGAUGCCCACGGGCGAUUGGGGCACGG

Variants of: B1
Assay: HiTS-RAP
Conditions: with NELF-E (Drosophila)
Procedure, shortened: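 Aptamer DNA templates carrying a T7 promoter and ter site were sequenced on an Illumina GAIIx flowcell, then transcribed in situ by T7 RNA polymerase and halted by GST-Tus (30 minutes, 37°C). Clusters were imaged after 30-minute room-temperature equilibration with NELF-E-mOrange at 0.064 to 1000 nM in HEPES binding buffer, and only the first binding curve was used. Intensities were normalised to sequencing intensity and averaged per sequence. Kd came from weighted Hill fits, keeping fits with variance below 1,000,000.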

C1A and C1G are within 1.5-fold of each other in Kd: 4.94 nM for the first, 4.93 nM for the second.

C1U and C2A are within 1.5-fold of each other in Kd: 4.73 nM for the first, 5.18 nM for the second.

C2G and C2U are within 1.5-fold of each other in Kd: 5.3 nM for the first, 5.27 nM for the second.

C3A and C3G are within 1.5-fold of each other in Kd: 5.8 nM for the first, 5.16 nM for the second.

C3U and A4C are within 1.5-fold of each other in Kd: 5.55 nM for the first, 6.33 nM for the second.

A4C A5G and A4C A8G are within 1.5-fold of each other in Kd: 6.09 nM for the first, 6.82 nM for the second.

A4C A24G and A4C C6G are within 1.5-fold of each other in Kd: 7.08 nM for the first, 8.66 nM for the second.

A4C C9G and A4C C12G are within 1.5-fold of each other in Kd: 7.49 nM for the first, 7.65 nM for the second.

A4C G7U and A4C G14U are within 1.5-fold of each other in Kd: 6.88 nM for the first, 7.54 nM for the second.

A4C U10G and A4C U22G are within 1.5-fold of each other in Kd: 6.48 nM for the first, 6.04 nM for the second.

A4C U23G and A4C U29G are within 1.5-fold of each other in Kd: 7.29 nM for the first, 7.86 nM for the second.

Compared with A4C U41G, A4G is 1.8-fold lower in Kd: 8.98 nM for the first, 5.08 nM for the second. The second binds more tightly here.

A4G A5C and A4G A5G are within 1.5-fold of each other in Kd: 6.45 nM for the first, 5.81 nM for the second.

A4G A5U and A4G A8C are within 1.5-fold of each other in Kd: 5.91 nM for the first, 6.29 nM for the second.

A4G A8G and A4G A8U are within 1.5-fold of each other in Kd: 5.83 nM for the first, 6.21 nM for the second.

A4G A15G and A4G A15U are within 1.5-fold of each other in Kd: 4.97 nM for the first, 6.63 nM for the second.

A4G A19C and A4G A19G are within 1.5-fold of each other in Kd: 4.21 nM for the first, 5.64 nM for the second.

A4G A19U and A4G A21G are within 1.5-fold of each other in Kd: 6.08 nM for the first, 6 nM for the second.

A4G A21U and A4G A24G are within 1.5-fold of each other in Kd: 5.84 nM for the first, 6.26 nM for the second.

Compared with A4G A24U, A4G A31C is 1.6-fold lower in Kd: 6.89 nM for the first, 4.18 nM for the second. The second binds more tightly here.

A4G A31G and A4G A31U are within 1.5-fold of each other in Kd: 7.17 nM for the first, 6.57 nM for the second.

Going from A4G A39C to A4G A39G, the Kd falls from 30.7 nM to 10.6 nM (2.9-fold).

First: A4G A39U
Second: A4G A43C
The Kd of the first is 3.5-fold lower: 25.9 nM for the first, 90.1 nM for the second.

Compared with A4G A43G, A4G A43U is 2.6-fold higher in Kd: 22.2 nM for the first, 57 nM for the second.

Going from A4G A46G to A4G A46U, the Kd rises from 37.6 nM to 72.7 nM (1.9-fold). The first binds more tightly here.

A4G A52C and A4G A52G are within 1.5-fold of each other in Kd: 6.42 nM for the first, 4.59 nM for the second.

Compared with A4G A52U, A4G A59G is 2.2-fold higher in Kd: 18.3 nM for the first, 40 nM for the second.

Going from A4G A59U to A4G A67C, the Kd falls from 113 nM to 5.34 nM (21-fold).

A4G A67G and A4G A67U are within 1.5-fold of each other in Kd: 6.54 nM for the first, 6.47 nM for the second.

A4G C6A and A4G C6G are within 1.5-fold of each other in Kd: 6.8 nM for the first, 5.28 nM for the second.

A4G C6U and A4G C9A are within 1.5-fold of each other in Kd: 6.08 nM for the first, 6.66 nM for the second.

A4G C9G and A4G C9U are within 1.5-fold of each other in Kd: 5.74 nM for the first, 5.95 nM for the second.

A4G C12A and A4G C12G are within 1.5-fold of each other in Kd: 5.36 nM for the first, 5.9 nM for the second.

A4G C12U and A4G C13A are within 1.5-fold of each other in Kd: 5.25 nM for the first, 5.91 nM for the second.

A4G C13G and A4G C13U are within 1.5-fold of each other in Kd: 5.3 nM for the first, 4.78 nM for the second.

A4G C17A and A4G C17G are within 1.5-fold of each other in Kd: 4.31 nM for the first, 5.57 nM for the second.

A4G C17U and A4G C25A are within 1.5-fold of each other in Kd: 5.09 nM for the first, 6.24 nM for the second.

A4G C25G and A4G C25U are within 1.5-fold of each other in Kd: 5.98 nM for the first, 6.15 nM for the second.

A4G C27A and A4G C27G are within 1.5-fold of each other in Kd: 5.54 nM for the first, 5.73 nM for the second.

A4G C27U and A4G C33A are within 1.5-fold of each other in Kd: 4.47 nM for the first, 5.4 nM for the second.

A4G C33G and A4G C33U are the same in Kd: 5.81 nM for the first, 5.81 nM for the second.

A4G C35A and A4G C35U are within 1.5-fold of each other in Kd: 9.55 nM for the first, 13.5 nM for the second.

A4G C36A and A4G C36G are within 1.5-fold of each other in Kd: 7.98 nM for the first, 10.4 nM for the second.

Compared with A4G C36U, A4G C37A is 1.7-fold higher in Kd: 7.32 nM for the first, 12.3 nM for the second.

Compared with A4G C37G, A4G C37U is 1.9-fold higher in Kd: 6.99 nM for the first, 13.2 nM for the second. The first binds more tightly here.

Going from A4G C38A to A4G C38U, the Kd falls from 44.4 nM to 8.59 nM (5.2-fold). The second binds more tightly here.

Going from A4G C40G to A4G C40U, the Kd rises from 6.29 nM to 64.8 nM (10-fold). The first binds more tightly here.

A4G C49U and A4G C50A are within 1.5-fold of each other in Kd: 20.8 nM for the first, 17.7 nM for the second.

A4G C50G and A4G C50U are within 1.5-fold of each other in Kd: 10.4 nM for the first, 14.2 nM for the second.

Compared with A4G C51A, A4G C51G is 2.3-fold lower in Kd: 9.97 nM for the first, 4.36 nM for the second.

A4G C51U and A4G C53A are within 1.5-fold of each other in Kd: 7.58 nM for the first, 6.64 nM for the second.

Going from A4G C53G to A4G C53U, the Kd falls from 7.58 nM to 3.85 nM (2-fold). The second binds more tightly here.

A4G C57G and A4G C57U are within 1.5-fold of each other in Kd: 7.07 nM for the first, 5.88 nM for the second.

A4G C66G and A4G C66U are within 1.5-fold of each other in Kd: 5.69 nM for the first, 5.13 nM for the second.

A4G G7A and A4G G7C are within 1.5-fold of each other in Kd: 6.95 nM for the first, 7.38 nM for the second.

A4G G7U and A4G G11A are within 1.5-fold of each other in Kd: 6.07 nM for the first, 6.4 nM for the second.

A4G G11U and A4G G14A are within 1.5-fold of each other in Kd: 6.46 nM for the first, 5.98 nM for the second.

A4G G14U and A4G G16A are within 1.5-fold of each other in Kd: 6.38 nM for the first, 6.14 nM for the second.

A4G G16U and A4G G18A are within 1.5-fold of each other in Kd: 6.47 nM for the first, 5.38 nM for the second.

A4G G18U and A4G G20A are within 1.5-fold of each other in Kd: 5.96 nM for the first, 5.15 nM for the second.

First: A4G G20U
Second: A4G G26A
The Kd of the first is 1.6-fold higher: 7.1 nM for the first, 4.55 nM for the second. The second binds more tightly here.

A4G G26U and A4G G30A are within 1.5-fold of each other in Kd: 7.06 nM for the first, 4.89 nM for the second.

A4G G30U and A4G G32A are within 1.5-fold of each other in Kd: 5.76 nM for the first, 5.33 nM for the second.

A4G G32U and A4G G34A are within 1.5-fold of each other in Kd: 5.95 nM for the first, 7.45 nM for the second.

Going from A4G G34C to A4G G34U, the Kd falls from 10.8 nM to 6.59 nM (1.6-fold).

Going from A4G G42A to A4G G42U, the Kd falls from 45.2 nM to 9.27 nM (4.9-fold). The second binds more tightly here.

Going from A4G G44A to A4G G44U, the Kd falls from 54.3 nM to 7.66 nM (7.1-fold). The second binds more tightly here.

Compared with A4G G45A, A4G G45U is 10-fold lower in Kd: 85.6 nM for the first, 8.32 nM for the second. The second binds more tightly here.

A4G G48A and A4G G48U are within 1.5-fold of each other in Kd: 11 nM for the first, 8.36 nM for the second.

First: A4G G54A
Second: A4G G54U
The Kd of the first is 2.1-fold higher: 14.1 nM for the first, 6.61 nM for the second. The second binds more tightly here.

A4G G55A and A4G G55C are within 1.5-fold of each other in Kd: 8.61 nM for the first, 8.07 nM for the second.

A4G G55U and A4G G56A are within 1.5-fold of each other in Kd: 7.68 nM for the first, 9.42 nM for the second.

First: A4G G56U
Second: A4G G58U
The Kd of the first is 2.2-fold lower: 6.06 nM for the first, 13.2 nM for the second.

First: A4G G62A
Second: A4G G62U
The Kd of the first is 2.3-fold higher: 20.8 nM for the first, 8.86 nM for the second.

First: A4G G63A
Second: A4G G63C
The Kd of the first is 1.9-fold lower: 15.1 nM for the first, 28.6 nM for the second.

A4G G63U and A4G G64A are within 1.5-fold of each other in Kd: 11.1 nM for the first, 8.61 nM for the second.

A4G G64C and A4G G64U are within 1.5-fold of each other in Kd: 7.19 nM for the first, 7.6 nM for the second.

Going from A4G G65A to A4G G65C, the Kd rises from 5.5 nM to 16.2 nM (2.9-fold).

A4G G65U and A4G U10A are within 1.5-fold of each other in Kd: 6.71 nM for the first, 5.89 nM for the second.

A4G U10C and A4G U10G are within 1.5-fold of each other in Kd: 5.06 nM for the first, 5.09 nM for the second.

A4G U22A and A4G U22C are within 1.5-fold of each other in Kd: 6.17 nM for the first, 4.86 nM for the second.

A4G U22G and A4G U23A are within 1.5-fold of each other in Kd: 5.51 nM for the first, 5.89 nM for the second.

A4G U23C and A4G U23G are within 1.5-fold of each other in Kd: 4.96 nM for the first, 5.42 nM for the second.

Variant A4G U28A has a Kd of 4.59 nM.
